Rows were chosen to be rich in hits. Some 1.6% of all compounds tested hit in one or more screens of this group.
FID counter – compounds displacing fluorescent DNA intercalator, primary screen, artefact control for HCV NS3 helicase inhibitor project, biochemical, FID fluorescence. DNA fluorescent intercalator displacement. inhibition, % at 7.9 µM. actives 0.17% (n = 290,000). AID 1845, 2009; in the data active = inhibition above about 37%;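 note: higher means more ethidium bromide displaced from hairpin DNA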
Apaf-1 inh – inhibitors of human Apaf-1 apoptosome, primary screen, biochemical, DEVD-Rh110 fluorescence, uHTS; actives 0.71% (n = 330,000); inhibition, % at 20 µM; Apoptotic protease-activating factor 1 (Homo sapiens), O14727; reconstituted apoptosome caspase-3 activity; active = inhibition of at least 40% at 20 µM
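System – cell-free apoptosome with Apaf-1, procaspase-3 and caspase-9 · Buffer or medium – pH 7.5 Hepes buffer with CHAPS, BSA, DTT · Also added – cytochrome c with DEVD-Rh110 · Times – 30 min compound preincubation, 50 min activation, room temperature · Technique – Rh110 fluorescence intensity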
RAD52 inh – RAD52 DNA annealing inhibitors, primary screen, biochemical, FRET, single point, set 2. DNA repair protein RAD52 homolog (Homo sapiens), P43351. recombinant RAD52 DNA annealing, FRET fluorescence. inhibition, % at 18.7 µM. actives 0.46% (n = 360,000);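 active = every replicate showing at least 50% inhibition; inconclusive = mean inhibition at least 50% but not in every replicate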
Target sequence (P43351 whole entry, looked up): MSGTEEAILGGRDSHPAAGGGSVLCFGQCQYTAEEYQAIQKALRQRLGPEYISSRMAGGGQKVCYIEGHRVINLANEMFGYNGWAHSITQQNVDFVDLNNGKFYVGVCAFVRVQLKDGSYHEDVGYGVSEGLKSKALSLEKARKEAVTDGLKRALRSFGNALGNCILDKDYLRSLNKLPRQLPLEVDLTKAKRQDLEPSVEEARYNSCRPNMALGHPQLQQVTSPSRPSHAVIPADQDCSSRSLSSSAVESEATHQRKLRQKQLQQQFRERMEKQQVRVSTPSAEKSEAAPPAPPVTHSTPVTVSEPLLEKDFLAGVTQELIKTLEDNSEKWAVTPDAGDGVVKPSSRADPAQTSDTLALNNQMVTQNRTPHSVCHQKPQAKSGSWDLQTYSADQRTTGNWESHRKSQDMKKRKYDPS
UBC13 polyUb – UBC13 polyubiquitin chain formation inhibitors, primary screen, biochemical, TR-FRET, uHTS | inhibition, % at 20 µM | actives 0.47% (n = 330,000) | AID 485273, 2010; in the data active = inhibition above about 45%, passing the limit was not always enough; inconclusive = no clear call, values can overlap the other calls
Target sequence (P61088 whole entry, looked up): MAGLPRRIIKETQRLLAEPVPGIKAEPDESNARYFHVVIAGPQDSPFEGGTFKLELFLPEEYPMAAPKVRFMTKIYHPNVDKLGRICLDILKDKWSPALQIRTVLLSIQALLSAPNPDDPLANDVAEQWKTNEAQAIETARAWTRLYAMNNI
Neddylation inh – inhibitors of cullin neddylation, primary screen, biochemical, TR-FRET, uHTS, NAE and Ubc12; AID 651699, 2012; actives 0.58% (n = 360,000); calls only at 25 µM; NEDD8-conjugating enzyme Ubc12 (Homo sapiens) + NEDD8-activating enzyme E1 regulatory …; in the data active = inhibition above about 36%
RAD54 branch – inhibitors of human RAD54 branch migration, primary screen, biochemical, fluorescence, single point; inhibition, % at 10.4 µM; RAD54 Holliday junction branch migration, FAM/BHQ fluorescence; actives 0.14% (n = 360,000); DNA repair and recombination protein RAD54-like (Homo sapiens), Q92698;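 active = mean normalized replicate activity at least 40 and at least half of replicates scoring 40 or more; inconclusive = only one of the two criteria met; inactive = mean below 40 and under half of replicates reaching 40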;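 note: inhibitors cause a drop in the FAM fluorescence signal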
Casp3 UBC13 ctr – CASP3 inhibitor validation, counterassay for project on UBE2N polyubiquitination blockers, biochemical, one dose | shares compounds with UBC13 polyUb | inhibition, % at 20 µM | actives 4% (n = 1,400) | AID 488856, 2010 | Recombinant caspase-3, Caspase-Glo 3/7 luminescence, 60 min;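 active = mean inhibition across replicates above about 26%, limit read from the data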
UBC13 conf – UBC13 polyubiquitination inhibitors, single-point retest, confirmation, biochemical, TR-FRET, single concentration; actives 68% (n = 1,400); inhibition, % at 10 µM; shares compounds with UBC13 polyUb; AID 488859, 2010; in the data active = inhibition above about 45%; inconclusive = no clear call, values can overlap the other calls
Hits are given with their value; i = inactive; ? = inconclusive; nt = not tested or not shown.

SMILES	FID counter	Apaf-1 inh	RAD52 inh	UBC13 polyUb	Neddylation inh	RAD54 branch	Casp3 UBC13 ctr	UBC13 conf
C#CCOCCOCCOCCNc1nc(N2CCN(C(=O)[C@H](CCCCN)n3cc([C@@H](N)C(C)CC)nn3)CC2)nc(N2CCN(C(=O)[C@H](CCCCN)n3cc([C@@H](N)CC(C)C)nn3)CC2)n1 (stereo not given in full)	61.8	i	i	105.4	i	i	i	112.3
Cc1oc2ncnc(N)c2c1C	i	i	nt	i	i	i	nt	nt
Cc1cc(C)cc(OCC(=O)NNC(=O)c2ccccn2)c1	nt	i	i	96	i	i	i	85
C[C@]12CCC(=O)C=C1C=C[C@@H]1[C@@H]2CC[C@@]2(C)[C@H]1CC[C@@]21CCC(=O)O1	i	i	i	76	i	i	i	i
COc1ccc(NC(=O)Nc2ccc3c(c2)C(=O)N([C@@H](C)CO)C[C@@H](C)[C@@H](CN(C)Cc2ccccc2)OCCCC[C@H](C)O3)cc1	nt	nt	i	nt	nt	i	nt	nt
CN1CCc2c(sc3c2C(=O)NC(c2cn(Cc4ccccc4)c4ccccc24)N3)C1 (stereo not given)	i	i	nt	51	i	i	i	64
C#CCOCCOCCOCCNc1nc(N2CCN(C(=O)[C@H]([C@@H](C)CC)n3cc([C@@H](N)CO)nn3)CC2)nc(N2CCN(C(=O)[C@H](Cc3cc4ccccc4[nH]3)n3cc([C@@H](N)C(C)CC)nn3)CC2)n1 (stereo not given in full)	41	48	nt	60	nt	nt	i	46
Cc1ccc(C)c(S(=O)(=O)c2c[nH]c(=S)[nH]c2=O)c1	i	i	i	45.1	i	i	i	?
CS(=O)(=O)N1CCN(c2ccc(NC(=O)C(c3ccccc3)c3ccccc3)cc2)CC1	i	i	nt	i	i	i	nt	nt
CCOC(=O)c1cc(-c2ccc(OC)cc2)nc2c1c(C)nn2CCC#N	i	i	nt	53	nt	i	i	?
CCCC(=O)Nc1ccc2c(c1)C(=O)N(C)C[C@@H](OC)[C@H](C)CN(CCc1ccccc1)[C@H](C)CO2	nt	nt	i	nt	nt	i	nt	nt
O=C(CCn1cnc(-c2ccccc2)c1-c1ccccc1)N/N=C/c1ccc(O)cc1	i	i	i	i	i	i	nt	nt
CCOC(=O)C(=CNc1ccc(C(F)(F)F)cc1)C(=O)OCC	i	i	i	i	i	nt	nt	nt
COc1ccc(-c2cc3ccccc3s2)cc1[C@H]1[C@H]2C=CC[C@@H](C)[C@@H]2C(=O)N1Cc1ccccc1	nt	i	i	48	i	i	60	i
Cc1cc(C)c2[nH]c(O)c(N=NC(=S)NCC3CCCO3)c2c1 (stereo not given)	i	i	nt	91	i	i	i	94
CCOC(=O)c1nn(-c2ccccc2)c(=O)cc1OCC(=O)Nc1cc(C)ccc1OC	nt	i	i	48	i	i	i	?
Cn1c(=O)cc(SCC(=O)NCCCN2CCN(c3ccc(F)cc3)CC2)c2ccccc21	i	i	nt	82	i	nt	i	?
CC1CCN(Cc2c(C(=O)N/N=C/c3cc(Br)ccc3O)nnn2-c2nonc2N)CC1	i	i	i	i	i	i	nt	nt
Cc1ccc(OCCCC(=O)NNC(=O)c2ccccn2)cc1	nt	i	i	56	i	i	i	i
C[C@@H]1CCCCO[C@H](CN(C)C(=O)c2ccccc2)[C@@H](C)CN([C@@H](C)CO)C(=O)c2cc(NC(=O)c3ccncc3)ccc2O1	nt	nt	i	nt	nt	i	nt	nt
Cc1sc(NC(=O)c2ccco2)c(C(c2ccncc2)N2CCOCC2)c1C (stereo not given)	i	i	nt	i	i	i	nt	nt
Cc1noc(C)c1S(=O)(=O)Nc1ccc2c(c1)C(=O)N([C@@H](C)CO)C[C@H](C)[C@@H](CN(C)S(=O)(=O)c1cccs1)OCCCC[C@@H](C)O2	nt	nt	nt	nt	nt	i	nt	nt
COc1ccc(C(=O)NC(=S)NNC(=O)c2ccccc2O)cc1	i	i	i	i	i	i	nt	nt
CN(C)CC/C=C1\c2cc(F)ccc2CSc2ccccc21	i	i	nt	i	i	nt	nt	nt
C#CCOCCOCCOCCNc1nc(N2CCN(C(=O)[C@H](CCCN=C(N)N)n3cc(C(N)[C@H](C)CC)nn3)CC2)nc(N2CCN(C(=O)[C@H](CCCN=C(N)N)n3cc(C(N)[C@@H](C)CC)nn3)CC2)n1 (stereo not given in full)	nt	i	nt	74	i	i	i	56
SMILES	FID counter	Apaf-1 inh	RAD52 inh	UBC13 polyUb	Neddylation inh	RAD54 branch	Casp3 UBC13 ctr	UBC13 conf
CCn1c(=O)cc(SCC(=O)NCC2CCCO2)c2ccccc21 (stereo not given)	i	i	nt	i	i	i	nt	nt
Cc1cccc(-c2ccc3c(c2)[C@@H]2C[C@H]4[C@@H](CN2CC3)[C@H](C)ON4C)c1	nt	nt	i	nt	nt	nt	nt	nt
Cc1cc(N2CCNC[C@@H]2C)ccc1N1CCS(=O)(=O)CC1	nt	nt	i	nt	nt	nt	nt	nt
COc1ccc(NC(=O)N(C)C[C@H]2Oc3ccc(NS(=O)(=O)c4cn(C)cn4)cc3CC(=O)N([C@H](C)CO)C[C@@H]2C)cc1	nt	nt	i	nt	nt	i	nt	nt
CC(C)(C)OC(=O)[C@H](CCCCN)NC(=O)c1[nH]cnc1C(=O)N[C@@H](Cc1ccccc1)C(=O)OCc1ccccc1	nt	65	nt	72	i	i	i	69
O=S(=O)(N[C@@H]1CC[C@H](CCn2cc(-c3ccccn3)nn2)O[C@H]1CO)c1cccc(F)c1	nt	nt	i	nt	nt	i	nt	nt
NC(=S)N=Nc1c(O)n(CCCl)c2ccc(Br)cc12	i	i	i	58	i	i	i	i
O=C(COc1ccc(Cl)cc1)NNC(=O)c1ccccn1	i	i	nt	71	i	i	i	97
CC(C)(C)NCc1cc(Br)ccc1OCc1cccs1	i	i	nt	66	i	i	i	i
CN1C(=O)c2cc(NC(=O)Cc3cccs3)ccc2OC[C@@H]2O[C@@H](CC(=O)NCc3ccc(-c4ccccc4)cc3)CC[C@H]21	nt	nt	i	nt	nt	i	nt	nt
O=C(C[C@H]1CC[C@H](NC(=O)Cc2cccnc2)[C@@H](CO)O1)Nc1ccccc1	nt	nt	i	nt	nt	nt	nt	nt
COCCCNC(=O)c1c(N)n(-c2ccc(S(N)(=O)=O)cc2)c2nc3ccccc3nc12	i	i	i	i	nt	i	nt	nt
COc1ccccc1C(=O)Nc1c2c(nn1-c1cccc(C)c1C)CS(=O)(=O)C2	i	i	nt	46	i	i	i	i
CCn1c(=O)c2cc(C(=O)NCCC(C)C)sc2c2ccccc21	i	i	i	i	i	i	nt	nt
CNC[C@H]1Oc2ccc(NC(=O)Nc3cccc4ccccc34)cc2C(=O)N([C@@H](C)CO)C[C@H]1C	nt	nt	i	nt	nt	i	nt	nt
CC(=O)NNc1cc(N2CCOCC2)nc(N2CCOCC2)n1	i	i	i	i	i	i	nt	nt
Cc1ccc2c(c1)c(N=NC(N)=S)c(O)n2Cc1ccccc1	i	i	i	79	i	i	i	46
CCCOC(=O)c1cccc(Nc2nc(-c3cccnc3)nc3ccccc23)c1	i	i	i	49	i	nt	i	66
O=C1CCCC2=C1C(c1cccs1)n1nc(SCc3ccccc3F)nc1N2 (stereo not given)	i	i	nt	i	nt	i	nt	nt

From PubChem
